Most compounds without a hit are left out; they make up all but 3.9% or so of the library.
SR-BI DiI-HDL act: enhances SR-BI lipid uptake from DiI-HDL; CHO ldlA[mSR-BI] cells, DiI-HDL uptake fluorescence, 3 h; 100 = double the neutral-control signal; activation, % at 12.5 µM; 320,000 tested, 0.096% active;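 active means mean replicate activation of at least 60% and every replicate at or above 60%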;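 further: 0% = median plate neutral-control signal and 100% = twice that signal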
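material = CHO ldlA[mSR-BI] cells | medium = Ham's F12 with 0.5% BSA, HEPES 25 mM, pH 7.4 | reagent = fluorescent DiI-HDL, 10 µg/mL final | compound dosing = single-point compound dose | incubation = 3 h, 37 °C | measured by = bottom-read fluorescence, 550/595 nm | measure = HDL uptake via cellular fluorescence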
GAA850 FXN act: frataxin GAA850 promoter activation. HEK293 lucGAA850 FXN promoter luciferase reporter, 24 h; percent of 10 µM SAHA response. activation, % at 6 µM. 360,000 tested, 0.56% active;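 active means activation above the average of all compounds screened plus 3 SD, cutoff fixed separately per campaign, cut at about 7.5% in these data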;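 further: 0% = DMSO wells and 100% = 10 µM SAHA wells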
HIF activator: HIF pathway transcriptional activation. U2OS HRE-luciferase reporter, luminescence; normalized: DMSO 0%, desferrioxamine 100%. activation, % at 7.5 µM (by protocol). 300,000 tested, 0.32% active. AID 1910;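 active means mean activation of at least 10% of the iron chelator positive control signal, with at least half of replicates also reaching 10%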
ABCB6 inh 2: blocks the human ABCB6 transporter | Q9NP58 | fluorescence ratio to DMSO, % at 10 µM | 360,000 tested, 0.19% active | K562-ABCB6 porphyrin accumulation, flow cytometry, 1 h; stronger effect = lower value;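 active means fluorescence ratio to DMSO below 75%, the collection mean minus 3 SD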;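 further: signal is porphyrin accumulated inside mitochondria; 100% equals median channel fluorescence of DMSO control wells; lower ratio means ABCB6 inhibition with less porphyrin fluorescence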
AHR activator: human AHR activation; AHR-responsive luciferase reporter cells, luminescence; 320,000 tested, 2.5% active; activation, % at 5 µM; P35869; in the data active means activation above about 47%;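 further: 0% = vehicle wells and 100% = reference agonist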
Target sequence (P35869 whole entry, looked up): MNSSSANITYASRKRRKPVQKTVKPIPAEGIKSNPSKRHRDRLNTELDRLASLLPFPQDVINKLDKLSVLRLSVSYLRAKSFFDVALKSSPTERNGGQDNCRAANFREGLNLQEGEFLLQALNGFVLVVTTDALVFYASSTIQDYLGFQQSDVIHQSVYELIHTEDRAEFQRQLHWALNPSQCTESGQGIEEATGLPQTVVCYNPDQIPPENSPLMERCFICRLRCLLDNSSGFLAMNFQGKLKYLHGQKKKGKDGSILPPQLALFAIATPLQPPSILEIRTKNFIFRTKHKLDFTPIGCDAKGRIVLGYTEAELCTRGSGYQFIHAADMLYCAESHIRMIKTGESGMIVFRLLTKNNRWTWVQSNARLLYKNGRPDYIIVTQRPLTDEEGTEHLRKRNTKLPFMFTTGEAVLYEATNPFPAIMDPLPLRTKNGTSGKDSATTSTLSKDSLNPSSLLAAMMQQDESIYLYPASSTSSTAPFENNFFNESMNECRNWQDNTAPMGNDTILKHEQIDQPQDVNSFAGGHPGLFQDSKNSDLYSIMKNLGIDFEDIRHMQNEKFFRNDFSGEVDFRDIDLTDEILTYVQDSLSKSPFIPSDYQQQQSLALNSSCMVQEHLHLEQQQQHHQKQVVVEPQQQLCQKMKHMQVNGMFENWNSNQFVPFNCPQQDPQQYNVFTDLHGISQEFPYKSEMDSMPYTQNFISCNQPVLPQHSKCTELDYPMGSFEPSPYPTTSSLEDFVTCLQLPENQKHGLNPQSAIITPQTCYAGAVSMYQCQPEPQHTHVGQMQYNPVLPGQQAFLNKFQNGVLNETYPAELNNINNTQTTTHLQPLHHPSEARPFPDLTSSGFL
SR-BI DiI inh: mouse SR-BI HDL lipid transfer inhibition | Q61009 | ldlA[mSR-BI] CHO cells, DiI-HDL uptake fluorescence, 3 h | inhibition, % at 12.5 µM | 320,000 tested, 0.96% active | AID 488896;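 active means mean replicate inhibition of at least 70% and a set share of replicates each scoring 70 or more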;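 further: 0% = median of neutral control wells and 100% = median of positive control wells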
Active calls of the source: *; / = not tested or not shown.

SMILES | SR-BI DiI-HDL act | GAA850 FXN act | HIF activator | ABCB6 inh 2 | AHR activator | SR-BI DiI inh
CCOc1cc(-c2ccc(N)c(OCC)c2)ccc1N | -24 | 0 | -1 | 99 | 50* | 24
CC(NC(=O)COc1ccc(/C=N/NC(=O)C(=O)Nc2ccccc2Br)cc1)c1ccccc1 (configuration not stated) | -61 | -2 | 0 | 97 | -2 | 61
O=C1CN(c2ccccc2)C(=O)N1 | 14 | -1 | 48* | 99 | 8 | -14
COc1ccccc1Nc1nc2ccc(C)cc2n2cnnc12 | -29 | 3 | 0 | 93 | 25 | 29
COC(=O)c1ccccc1NC(=S)NC(=O)COc1ccccc1Cl | -25 | 3 | -1 | 101 | 5 | 25
Cn1nc(Cc2cccc3ccccc23)c(C#N)c1N | -9 | 0 | -1 | 103 | 0 | 9
O=Nc1c2nc3ccccc3n(O)c-2c2ccccc12 | -1 | 6 | 3 | 86 | 101* | 1
COc1ccc(N=Nc2ccc3ccccc3c2)c(O)c1 | -14 | 2 | 2 | 99 | 49* | 14
Cc1ccc(C)c(N=Nc2nc3ccccc3n2C)c1 | -37 | -2 | 4 | 92 | 62* | 37
c1ccc(-c2noc(-c3cccnc3)n2)cc1 | 12 | 6 | 1 | 98 | 59* | -12
Cc1cc2ccccc2n2c(SCC(=O)Nc3ccc(S(=O)(=O)N4CCCCC4)cc3)nnc12 | -8 | 3 | 0 | 77 | 10 | 8
CCOC(=O)N1CCC(Nc2cc(C)nc3c(-c4ccccc4OC)c(C)nn23)CC1 | -9 | 0 | 0 | 95 | -2 | 9
CCOc1ccccc1NC(=O)Nc1cccc(C(C)=O)c1 | -78 | -1 | 1 | 97 | 44 | 78*
COc1cc(/C=N/NC(=S)NC2CC3CC2C2C=CCC32)ccc1O (configuration not stated) | -73 | 3 | 5 | 90 | 9 | 73*
CC(NC(=O)c1cc2cc(F)ccc2[nH]1)c1ccccc1 (configuration not stated) | 43 | 0 | 0 | 96 | 53* | -43
CCn1c(SCC(=O)N2CCCc3ccccc32)nnc1-c1ccco1 | 24 | 1 | 0 | 102 | 1 | -24
CCCCc1nnc(NC(=O)c2ccc(N3CCCC3=O)cc2)s1 | -16 | 3 | -19 | 99 | 8 | 16
CCCCOc1ccc(C(=O)N(CC)CC(=O)NCc2cccs2)cc1 | -13 | 2 | 0 | 94 | 7 | 13
Cc1cccc(-c2noc(CN(C)S(=O)(=O)c3cc(Cl)ccc3Cl)n2)c1 | -2 | 1 | 168* | 100 | 5 | 2
OC(c1ccccc1)c1ccccc1CN1CCCNC1=S (configuration not stated) | / | 0 | / | 101 | / | /
O=c1c2[nH]c3ccccc3c2ncn1Cc1cccnc1 | -11 | 1 | 0 | 94 | / | 11
COc1ccc(N/C=C/C(=O)c2cc(OC)c(OC)c(OC)c2)cc1 | -72 | 1 | 1 | 102 | -3 | 72*
CC(=O)N1N=C(c2ccccc2)CC1c1ccccc1[N+](=O)[O-] (configuration not stated) | -8 | 0 | 1 | 99 | 35 | 8
c1ccc(-c2cccc(-c3ccccn3)n2)nc1 | -4 | -14 | 212* | 96 | -7 | 4
CC[n+]1c(-c2ccccc2)csc1Nc1c(C)n(C)n(-c2ccccc2)c1=O | 14 | 1 | -1 | 105 | 1 | -14
SMILES | SR-BI DiI-HDL act | GAA850 FXN act | HIF activator | ABCB6 inh 2 | AHR activator | SR-BI DiI inh
COc1ccccc1/C=N/Nc1cc(C)nc(N2CCOCC2)n1 | -14 | 1 | 0 | 102 | 51* | 14
Cc1oc(-c2ccc(C(F)(F)F)cc2)nc1CN(Cc1ccccn1)C[C@@H]1CCC(=O)N1 | 12 | 3 | 0 | 102 | 75* | -12
CN(C)S(=O)(=O)c1cccc(NC(=O)CSc2cccc3cccnc23)c1 | -10 | 2 | 0 | 98 | 21 | 10
COc1cc(NC(=O)c2ccc(Cl)cc2)c(OC)cc1Cl | -74 | 0 | 0 | 99 | 60* | 74*
O=C(N/N=C/c1ccc2ncccc2c1)c1cccc([N+](=O)[O-])c1 | / | 2 | 1 | 96 | 3 | /
COc1ccccc1NC(=O)c1ccc(NC(=O)CSc2nncn2C)cc1 | 3 | 1 | 0 | 93 | 16 | -3
COc1cc(OC)cc(C(=O)Nc2ccc(N3CCN(C(=O)c4cccs4)CC3)cc2)c1 | -57 | -4 | 2 | 102 | 53* | 58
CC(C)NC(=O)Cn1cnc2c1c(=O)n(C)c(=O)n2C | -17 | 0 | 0 | 99 | 3 | 17
CCOc1ccccc1NC(=O)Cn1nnc(C(=O)NCc2ccco2)c1N | 7 | 5 | 2 | 103 | 64* | -7
COc1ccc(-c2csc(NC(=O)c3cccc(N4C(=O)CCC4=O)c3)n2)cc1OC | -72 | -1 | / | 97 | 0 | 72*
C=CCOC(=O)C(C#N)c1nc2ccccc2nc1N1CCN(c2ccccc2OC)CC1 (configuration not stated) | -82 | 0 | 0 | 93 | -1 | 82*
CC1CC(C)CN(C(=O)COC(=O)c2ccc(N3CCCC3=O)cc2)C1 (configuration not stated) | -10 | 0 | / | 96 | -2 | 10
CC(=O)Nc1ccc(NC(=O)c2ccc(OCc3c(C)noc3C)cc2)cc1 | -26 | 1 | / | 97 | -2 | 26
Cc1cc(C(C)(C)C)ccc1OCCn1ccnc1 | -5 | -2 | 0 | 95 | 50* | 5
CC(C)(C)c1csc(NC(=O)c2cccnc2)n1 | 1 | 1 | 1 | 97 | / | -1
CNc1cc(CSc2ccc(Cl)cc2)nc(C)n1 | -8 | 6 | 3 | 91 | 68* | 8
CC1CCCN(C(=O)COc2ccc3c(c2)OCO3)C1 (configuration not stated) | 5 | 3 | 2 | 101 | 52* | -5
O=C1S/C(=C/c2ccc(N3CCOCC3)o2)C(=O)N1Cc1ccc(F)cc1 | 7 | 0 | 0 | 154 | 3 | -7
Cc1cc(NC(=O)CSc2nccn2-c2ccc(Cl)cc2)no1 | 22 | 0 | 0 | 93 | 3 | -22
O=C(COC(=O)c1ccc(O)cc1O)NC(=O)Cc1ccccc1 | -1 | 0 | / | 98 | / | 1
CCC(C)(C)n1nnnc1C(c1ccc(O)c(OC)c1)N1CCN(c2nc3ccccc3s2)CC1 (configuration not stated) | -15 | -2 | / | 100 | 3 | 15
CN(N)c1nc(-c2ccccc2)cc(-c2ccccc2)n1 | -41 | 3 | -3 | 96 | 66* | 41
Cc1ccccc1/C=N/N1CCN(c2ccccc2)CC1 | 5 | 5 | 1 | 99 | 73* | -5
COc1ccccc1OCc1nnc(SCC(=O)NCc2ccco2)n1-c1ccccc1 | -5 | -1 | 423* | 94 | 3 | 5
Cc1ccc(/C=N/Nc2cccc3cccnc23)c(O)c1 | -54 | 7 | 4 | 102 | 60* | 54

Assay outcomes: PubChem, several laboratories
